Results: the M2OR odorant receptor database

Each compound was assayed against T1, Or1m1 (Mus musculus) (UniProt Q8VFM9). Details: stereoisomer not certain.
T1 sequence (whole entry): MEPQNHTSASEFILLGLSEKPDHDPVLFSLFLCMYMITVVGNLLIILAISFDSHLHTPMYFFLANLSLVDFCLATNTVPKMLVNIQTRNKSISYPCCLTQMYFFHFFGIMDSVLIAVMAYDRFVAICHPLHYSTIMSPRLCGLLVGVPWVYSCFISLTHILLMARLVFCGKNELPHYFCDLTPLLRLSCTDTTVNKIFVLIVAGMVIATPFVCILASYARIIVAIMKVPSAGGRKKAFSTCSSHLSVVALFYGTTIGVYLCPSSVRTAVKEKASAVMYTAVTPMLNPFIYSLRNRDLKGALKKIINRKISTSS
Summary of the method: (§1)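 Whether a receptor–molecule pair is responsive (active) rests on the original authors' judgment that its measured signal was statistically different from baseline. Pairs without that judgment are non-responsive (inactive). Sources used varied assay methods, commonly transient luciferase assays in mammalian cell lines.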
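Also: active if original authors judged signal statistically different from baseline.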

Odorant receptor agonist call, inactive:
COc1nccnc1C, C=C(C)C1CCC2(C)OC2C1 (centres undefined), CCCCCOC(=O)CCC, CCCCCC=CCCC=O, C=C1C2CCC(C2)C1(C)C (centres undefined), CC1CCC(C(C)C)C(=O)C1 (centres undefined), Cc1occc1SSc1ccoc1C, Cc1ccc(C(C)C)cc1, CCCCCCCCOC=O, O=C(O)C1CCC1, CCCCCC(C)O (centres undefined), O=C(O)CCCCCCCCC(=O)O, COC(OC)c1ccccc1, Cc1ccc(C(C)C)c(O)c1, CC=Cc1ccc(OC)cc1, Cc1c(C)c(C)c(C=O)c(C)c1C, CCCCCOC(=O)CC, CC=CC(=O)C1=C(C)CCCC1(C)C, CCCCCCCCCCOC(C)=O, CCCCCC(C=O)=Cc1ccccc1, CCC(C)O (centres undefined), OCC=Cc1ccccc1, CCc1occc(=O)c1O, CCCCCCC=CC=O, C=CC(=C)CCC=C(C)C, Cc1ccccc1OC(=O)C(C)C, CCCCCCC(=O)OCCCC, CCCCCC(=Cc1ccccc1)C(OC)OC, CC(C)CS, C1CCOCC1, Cc1ccc(OC(=O)C(C)C)cc1, CC(=O)OCCc1ccccc1, C=CC(=O)CCCCC, CCCCCCC(C)O (centres undefined), CCCCCCCCCC=CC=O, CC(C)=C1CCC(C)CC1=O (centres undefined), CCC=CCCCCC=O

These compounds were tested against T2, Or5ar1 (Mus musculus) (UniProt Q8VGS3). Details: stereoisomer not certain.
T2 sequence (whole entry): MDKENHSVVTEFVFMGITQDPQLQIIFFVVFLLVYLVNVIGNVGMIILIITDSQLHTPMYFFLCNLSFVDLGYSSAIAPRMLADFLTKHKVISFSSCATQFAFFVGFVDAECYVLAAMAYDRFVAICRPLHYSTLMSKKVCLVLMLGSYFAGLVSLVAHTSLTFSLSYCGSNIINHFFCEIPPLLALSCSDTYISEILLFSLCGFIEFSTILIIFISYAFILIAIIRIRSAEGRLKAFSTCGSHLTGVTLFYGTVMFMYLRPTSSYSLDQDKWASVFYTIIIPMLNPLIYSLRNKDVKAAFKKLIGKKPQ
Summary of the method: as §1

Odorant receptor agonist call, inactive:
COc1nccnc1C, C=C(C)C1CCC2(C)OC2C1 (centres undefined), CCCCCOC(=O)CCC, CCCCCC=CCCC=O, C=C1C2CCC(C2)C1(C)C (centres undefined), CC1CCC(C(C)C)C(=O)C1 (centres undefined), Cc1occc1SSc1ccoc1C, Cc1ccc(C(C)C)cc1, CCCCCCCCOC=O, O=C(O)C1CCC1, CCCCCC(C)O (centres undefined), O=C(O)CCCCCCCCC(=O)O, COC(OC)c1ccccc1, Cc1ccc(C(C)C)c(O)c1, CC=Cc1ccc(OC)cc1, Cc1c(C)c(C)c(C=O)c(C)c1C, CCCCCOC(=O)CC, CC=CC(=O)C1=C(C)CCCC1(C)C, CCCCCCCCCCOC(C)=O, CCCCCC(C=O)=Cc1ccccc1, CCC(C)O (centres undefined), OCC=Cc1ccccc1, CCc1occc(=O)c1O, CCCCCCC=CC=O, C=CC(=C)CCC=C(C)C, Cc1ccccc1OC(=O)C(C)C, CCCCCCC(=O)OCCCC, CC(C)CS, C1CCOCC1, Cc1ccc(OC(=O)C(C)C)cc1, CC(=O)OCCc1ccccc1, C=CC(=O)CCCCC, CCCCCCC(C)O (centres undefined), CCCCCCCCCC=CC=O, CC(C)=C1CCC(C)CC1=O (centres undefined), CCC=CCCCCC=O

Odorant receptor agonist call, active:
CCCCCC(=Cc1ccccc1)C(OC)OC
